Measurements reported in ChEMBL document CHEMBL2346524, “Protein kinase inhibitor design by targeting the Asp-Phe-Gly (DFG) motif: the role of the DFG motif in the design of epidermal growth factor receptor inhibitors” (J Med Chem, 2013).

Key:
[1] = target: T1, Epidermal growth factor receptor (Homo sapiens, UniProt P00533); assay: Inhibition of human wild type GST-tagged EGFR kinase domain expressed in Sf9 cells by luminescence assay; format: cell-based
[2] = target: Epidermal growth factor receptor (Homo sapiens, UniProt P00533, L858R); assay: Inhibition of human GST-tagged EGFR L834R mutant expressed in Sf9 cells by luminescence assay; format: cell-based
Homo sapiens [3] = species on record: Homo sapiens; assay: Toxicity in human assessed as occurrence of rash; format: organism-based; conditions: in vivo
Homo sapiens [4] = species on record: Homo sapiens; assay: Toxicity in human assessed as occurrence of diarrhea; format: organism-based; conditions: in vivo
[5] = target: Cyclin-dependent kinase 2 (Homo sapiens) (UniProt P24941); assay: Inhibition of CDK2 (unknown origin) at 1 uM relative to control
Outline: (§1)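 Single-concentration profiling at 1 μM across a 317-kinase panel that includes wild-type and mutant EGFR and HER2. Activity of each kinase is given as percent inhibition relative to control.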

[6] = target: T1, Epidermal growth factor receptor; assay: Ratio of gefitinib IC50 to compound IC50 for human wild type GST-tagged EGFR kinase domain
[7] = target: T1, Epidermal growth factor receptor; assay: Inhibition of wild type EGFR (unknown origin) at 1 uM relative to control; outline: as §1
[8] = test system: Epidermal growth factor receptor (Homo sapiens), P04626+P00533+Q15303+P21860 [UNDEFINED MUTATION]; assay: Inhibition of EGFR T766M/L834R mutant (unknown origin) at 1 uM relative to control; format: protein assay; outline: as §1
[9] = target: Epidermal growth factor receptor (Homo sapiens) (UniProt P04626+P00533+Q15303+P21860); assay: Inhibition of EGFR L837Q mutant (unknown origin) at 1 uM relative to control; format: protein assay; outline: as §1
[10] = test system: Epidermal growth factor receptor (Homo sapiens), P00533 [L858R]; assay: Ratio of gefitinib IC50 to compound IC50 for human GST-tagged EGFR L834R mutant
[11] = test system: Epidermal growth factor receptor (Homo sapiens), P04626+P00533+Q15303+P21860 [UNDEFINED MUTATION]; assay: Inhibition of EGFR T766M mutant (unknown origin) at 1 uM relative to control; format: protein assay; outline: as §1
[12] = test system: Epidermal growth factor receptor (Homo sapiens), P00533 [L834R]; assay: Inhibition of EGFR L834R mutant (unknown origin) at 1 uM relative to control; format: protein assay; outline: as §1

## OC[C@@H](Nc1ncnc2oc(-c3ccccc3)c(-c3ccco3)c12)c1ccccc1
[1]
  IC50: 434 nM
[2]
  IC50: 73 nM

## OC[C@@H](Nc1ncnc2oc(-c3ccccc3)c(-c3ccccc3)c12)c1ccccc1
[1]
  IC50: 393 nM
[2]
  IC50: 52 nM

## CN(C)CC(=O)Nc1cccc(-c2c(-c3ccccc3)oc3ncnc(N[C@H](CO)c4ccccc4)c23)c1
[1]
  IC50: 48 nM
[2]
  IC50: 4 nM

## CC[C@@H](Nc1ncnc2oc(-c3ccccc3)c(-c3ccccc3)c12)c1ccccc1
[1]
  IC50: > 10000 nM
[2]
  IC50: > 10000 nM

## OC[C@@H](Nc1ncnc2oc(-c3ccccc3)c(-c3ccoc3)c12)c1ccccc1
[1]
  IC50: 352 nM
[2]
  IC50: 44 nM

## CC(=O)Nc1ccc(-c2c(-c3ccccc3)oc3ncnc(N[C@H](CO)c4ccccc4)c23)cc1
[1]
  IC50: 179 nM
[2]
  IC50: 23 nM

## CN(C)C/C=C/C(=O)Nc1cc2c(Nc3ccc(F)c(Cl)c3)ncnc2cc1O[C@@H]1CCOC1
Homo sapiens [3]
  Activity: 62%
Homo sapiens [4]
  Activity: 95%

## Nc1cccc(-c2c(-c3ccccc3)oc3ncnc(N[C@H](CO)c4ccccc4)c23)c1
[1]
  IC50: 203 nM
[2]
  IC50: 22 nM

## OC[C@@H](Nc1ncnc2oc(-c3ccccc3)c(Cl)c12)c1ccccc1
[1]
  IC50: 589 nM
[2]
  IC50: 168 nM

## CC(=O)Nc1cccc(-c2c(-c3ccccc3)oc3ncnc(N[C@H](CO)c4ccccc4)c23)c1
[1]
  IC50: 218 nM
[2]
  IC50: 29 nM

## CN(C)CCC(=O)Nc1cccc(-c2c(-c3ccccc3)oc3ncnc(N[C@H](CO)c4ccccc4)c23)c1
[5]
  inhibition: -4%
[6]
  Ratio IC50: 4
[7]
  inhibition: 99%
[1]
  IC50: 8 nM
[8]
  inhibition: 80%
[2]
  IC50: 2 nM
[9]
  inhibition: 106%
[10]
  Ratio IC50: 7
[11]
  inhibition: 50%
[12]
  inhibition: 100%

## CN(C)CCCCCC(=O)Nc1cccc(-c2c(-c3ccccc3)oc3ncnc(N[C@H](CO)c4ccccc4)c23)c1
[1]
  IC50: 4330 nM
[2]
  IC50: 486 nM

## COC(=O)[C@@H](Nc1ncnc2oc(-c3ccccc3)c(-c3ccccc3)c12)c1ccccc1
[1]
  IC50: 7890 nM
[2]
  IC50: 1450 nM

## C[C@@H](Nc1ncnc2oc(-c3ccccc3)c(-c3ccccc3)c12)c1ccccc1
[1]
  IC50: 2990 nM
[2]
  IC50: 339 nM

## CN(C)CCCCC(=O)Nc1cccc(-c2c(-c3ccccc3)oc3ncnc(N[C@H](CO)c4ccccc4)c23)c1
[1]
  IC50: 34 nM
[2]
  IC50: 4 nM

## CN(C)CCCC(=O)Nc1cccc(-c2c(-c3ccccc3)oc3ncnc(N[C@H](CO)c4ccccc4)c23)c1
[1]
  IC50: 29 nM
[2]
  IC50: 34 nM

## O=[N+]([O-])c1cccc(-c2c(-c3ccccc3)oc3ncnc(N[C@H](CO)c4ccccc4)c23)c1
[1]
  IC50: 820 nM
[2]
  IC50: 49 nM

## CC(C)CCCC(=O)Nc1cccc(-c2c(-c3ccccc3)oc3ncnc(N[C@H](CO)c4ccccc4)c23)c1
[1]
  IC50: > 25000 nM
[2]
  IC50: > 25000 nM
